The record followed here is ChEMBL document CHEMBL1649525, “Population pharmacokinetic analysis of colistin methanesulfonate and colistin after intravenous administration in critically ill patients with infections caused by gram-negative bacteria” (Antimicrob Agents Chemother, 2009).

The subject of series [1] is Acinetobacter baumannii. Kind of series: Antimicrobial activity against Acinetobacter baumannii by CLSI method. In kind it is functional.
The nature of series [2]: Clearance in patient with gram-negative bacterial infection at […], iv. The class given is ADME, organism-based. On the set-up: route intravenous. To be noted: human, in vivo. In outline: (§1)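 Critically ill ICU patients (n=18) received CMS 3 MU (240 mg) in 100 ml saline as a 15-min IV infusion every 8 h, reduced to 160 mg q8h if creatinine clearance was <50 ml/min. Venous plasma was taken predose and 15–465 min after the first and fourth infusions, then chilled and stored at −70°C. Colistin was measured by LC-MS/MS, and CMS after acid hydrolysis. Parameters came from NONMEM population modelling.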

Series [3] is described as follows: Volume of distribution of central compartment in patient with gram-negative bacterial infection at […], iv. The class given is ADME, organism-based. On the set-up: route intravenous. The following applies: human, in vivo. In outline: as §1
For series [4], the system named is Pseudomonas aeruginosa. Kind of series: Antimicrobial activity against Pseudomonas aeruginosa by CLSI method. In kind it is functional.
Series [5] can be described thus: Cmax in patient with gram-negative bacterial infection at […], iv after 15 mins. The class given is ADME, organism-based. The arrangement: route intravenous. To be noted: human, in vivo. A digest of the protocol: as §1
For series [6], the system named is Acinetobacter baumannii. Kind of series: Antimicrobial activity against Acinetobacter baumannii by EUCAST method. The class given is functional.
A short description of series [7]: Drug concentration at steady state in patient with gram-negative bacterial infection at […], iv after 7 hrs. In kind it is ADME, organism-based. On the set-up: route intravenous. The following applies: human, in vivo, read-out: Css. A digest of the protocol: as §1
Series [8] relates to Homo sapiens. Briefly: Intercompartmental clearance in patient with gram-negative bacterial infection at […], iv. In kind it is ADME, organism-based. On the set-up: route intravenous. To be noted: in vivo. In outline: as §1
The subject of series [9] is Pseudomonas aeruginosa. Briefly: Antimicrobial activity against Pseudomonas aeruginosa by EUCAST method. In kind it is functional.
Series [10] is described as follows: (§2) Half life in peripheral compartment of patient with gram-negative bacterial infection at […], iv. The class given is ADME, organism-based. On the set-up: route intravenous. To be noted: human, in vivo. A digest of the protocol:
as §1

Series [11] is described as follows: (§3) Half life in central compartment of patient with gram-negative bacterial infection at […], iv. The class given is ADME, organism-based. On the set-up: route intravenous. The following applies: human, in vivo. In outline: as §1
For series [12], the system named is Homo sapiens. Briefly: Volume of distribution of formed compound in patient with gram-negative bacterial infection at […], iv. The class given is ADME, organism-based. The following applies: in vivo. On the set-up: route intravenous. A digest of the protocol: as §1
The subject of series [13] is Homo sapiens. Briefly: Half life in patient with gram-negative bacterial infection at […], iv. The class given is ADME, organism-based. The arrangement: route intravenous. The following applies: in vivo. A digest of the protocol: as §1
Series [14] deals with Homo sapiens. Kind of series: Clearance of formed compound in patient with gram-negative bacterial infection at […], iv. In kind it is ADME, organism-based. The arrangement: route intravenous. To be noted: in vivo. A digest of the protocol: as §1
The test system of series [15] is Homo sapiens. The description is as §2. The class given is ADME, organism-based. The arrangement: route intravenous. To be noted: in vivo. In outline:
as §1

The test system of series [16] is Homo sapiens. The series is described as §3. In kind it is ADME, organism-based. The arrangement: route intravenous. The following applies: in vivo. A digest of the protocol:
as §1

`CCC(C)CCCCC(=O)N[C@@H](CCNCS(=O)(=O)O)C(=O)N[C@H](C(=O)N[C@@H](CCNCS(=O)(=O)O)C(=O)N[C@H]1CCNC(=O)[C@H]([C@@H](C)O)NC(=O)[C@H](CCNCS(=O)(=O)O)NC(=O)[C@H](CCNCS(=O)(=O)O)NC(=O)[C@H](CC(C)C)NC(=O)[C@@H](CC(C)C)NC(=O)[C@H](CCNCS(=O)(=O)O)NC1=O)[C@@H](C)O.CS(=O)(=O)O` (stereo partly specified) [COLISTIN METHYLSULPHATE]: the MIC in series [1], in [4], in [6] and in [9] was ≤ 2 µg/mL in each case. This compound also gave a clearance in series [2] of 228 mL/min. The Vd in [3] came out at 13.5 L. Further, in series [5], the Cmax worked out at 2930 ng/mL. Also, the concentration at 7 h in series [7] was determined as 2300 ng/mL. This compound also registered a CL in series [8] of 133 L/h. The half-life in [10] was 2.3 h; in series [11], 2.76 min.

For the compound COLISTIN, the Vd in series [12] came out at 189 L. The figures for the t1/2 in [13], in series [15] and in [16] were 7.1 h, 14.4 h and 14.4 h, respectively. In [14], this compound had a CL of 9.09 L/h.

Broadly, the MIC is the least concentration at which growth counts as inhibited. Read a low MIC as greater potency. By clearance is commonly meant the rate of elimination divided by the concentration. What is called Vd is a proportionality between amount in the body and measured concentration, not a real space. High values mean wide distribution into tissue, low ones little distribution into tissue. As a reminder, the Cmax is the peak of the concentration-time curve. As a reminder, the half-life is how long it takes for the measured level to halve.
